Compounds with a hit are over-represented: about 2.3% of the library has one in this group of screens.
TRPC4 inh = inhibitors of mouse TRPC4 channel, primary screen, Fluo4 calcium, HEK293 TRPC4beta/mu-opioid cells; DAMGO-evoked Fluo4 calcium flux; active compounds read low; B-score at 10 µM; 0.39% of 300,000 active;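 active = B-score over 3 SD under the library average, no early fluorescence shift, positive overall ratio signal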
Target sequence (Q9QUQ5 whole entry, looked up): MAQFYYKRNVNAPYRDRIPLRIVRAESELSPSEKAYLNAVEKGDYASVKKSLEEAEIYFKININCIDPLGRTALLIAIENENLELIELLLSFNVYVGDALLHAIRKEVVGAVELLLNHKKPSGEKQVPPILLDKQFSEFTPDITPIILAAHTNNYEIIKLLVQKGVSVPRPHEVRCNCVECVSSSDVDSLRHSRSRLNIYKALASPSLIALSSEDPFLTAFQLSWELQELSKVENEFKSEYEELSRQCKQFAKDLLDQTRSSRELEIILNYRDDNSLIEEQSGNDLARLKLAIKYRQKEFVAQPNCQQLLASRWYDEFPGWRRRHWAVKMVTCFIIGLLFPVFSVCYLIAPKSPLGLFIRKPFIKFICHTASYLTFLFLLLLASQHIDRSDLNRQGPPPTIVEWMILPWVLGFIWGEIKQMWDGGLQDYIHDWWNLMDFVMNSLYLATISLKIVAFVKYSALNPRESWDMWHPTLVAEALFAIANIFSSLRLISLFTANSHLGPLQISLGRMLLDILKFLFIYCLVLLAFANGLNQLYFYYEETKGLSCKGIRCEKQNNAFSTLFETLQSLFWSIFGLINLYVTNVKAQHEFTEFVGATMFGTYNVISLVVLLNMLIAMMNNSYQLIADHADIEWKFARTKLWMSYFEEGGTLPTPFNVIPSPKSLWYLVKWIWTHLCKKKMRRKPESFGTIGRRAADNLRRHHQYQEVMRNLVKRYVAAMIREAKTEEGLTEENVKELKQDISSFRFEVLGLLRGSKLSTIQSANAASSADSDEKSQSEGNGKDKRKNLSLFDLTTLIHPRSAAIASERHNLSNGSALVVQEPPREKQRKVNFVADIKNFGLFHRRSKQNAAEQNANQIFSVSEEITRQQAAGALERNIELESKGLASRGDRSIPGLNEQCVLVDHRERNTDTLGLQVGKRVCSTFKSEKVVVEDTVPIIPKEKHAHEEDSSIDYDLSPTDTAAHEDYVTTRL
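System: stable TRPC4beta/mu-opioid receptor HEK293 cells; Dosing: single-point compound dosing; Measured by: Fluo4 Ca2+ flux fluorescence; Read-out basis: per-well B score of integrated baseline-normalized Fluo4 ratio.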
TRPC4 potent = positive allosteric modulators of TRPC4, primary screen, cell-based, mouse TRPC4beta, HEK293 mu-opioid, Fluo-4 calcium. Short transient receptor potential channel 4 (Mus musculus), Q9QUQ5. DAMGO EC20, Fluo-4 Ca2+ flux; active compounds read high. B-score at 10 µM. 0.42% of 310,000 active. AID 2227, 2009;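 active = B-score of calcium response area above 5 SD of library B-scores, with initial fluorescence ratio within 5 SD of library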;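 note: B-score of integrated fluorescence ratio over time as area under calcium response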
TRPC6 activator = mouse TRPC6 channel activators, primary screen, cell-based, HEK293, membrane potential dye; Short transient receptor potential channel 6 (Mus musculus), Q61143; HEK293-TRPC6 membrane potential dye fluorescence; active compounds read high; B-score at 10 µM; 0.13% of 310,000 active;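 active = B-score of the integrated fluorescence ratio above library mean plus 3 SD, and starting fluorescence ratio within library mean plus 5 SD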;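 note: higher score means more depolarization so channel activation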
TRPC6 inhibitor = mouse TRPC6 channel inhibitors, primary screen, cell-based, HEK293, membrane potential dye. B-score at 10 µM. AID 2553, 2010. Short transient receptor potential channel 6 (Mus musculus), Q61143. ACh-evoked depolarization; active compounds read low. 1.1% of 310,000 active;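 active = B-score under library mean minus 3 SD, initial fluorescence not abnormally high, positive integrated signal ratio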;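 note: B-score derived from integrated fluorescence ratio over the kinetic read; more negative B-score means stronger inhibition of depolarization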
TRPC4 act = activators of mouse TRPC4 channel, primary screen, Fluo4 calcium, HEK293 TRPC4beta/mu-opioid cells; Fluo4 calcium fluorescence; active compounds read high; B-score at 10 µM; 0.49% of 310,000 active;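 active = B-score above 5 SD of library B-scores, and initial fluorescence ratio not above library mean plus 5 SD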;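 note: positive B-score marks a calcium rise read as TRPC4 activation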
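Assay system: HEK293 stable line with TRPC4beta plus mu-opioid receptor. Times: dye 45 min RT, read 110 s. Measured by: kinetic Fluo4 calcium fluorescence. Measure: B score of integrated ratio. Controls: assay buffer as low control, maximal DAMGO as high control.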
* hit, by the source's call.

For CN(C)S(=O)(=O)N1CCN(c2ccccc2Cl)CC1 the results were TRPC4 inh inactive, TRPC4 potent inactive, TRPC6 activator inactive, TRPC6 inhibitor inactive and TRPC4 act inactive.
O=C(Nc1ncc(Br)s1)C(Cc1ccccc1)n1cccc1 (stereo unspecified) was read as TRPC4 inh inactive, TRPC4 potent 36*, TRPC6 activator inactive, TRPC6 inhibitor inactive and TRPC4 act inactive.
Screening COc1ccc(CNCc2ccc3c(c2)OCO3)c(OC)c1OC returned TRPC4 inh inactive, TRPC4 potent inactive, TRPC6 activator inactive, TRPC6 inhibitor inactive and TRPC4 act inactive.
For Cc1cc(N2CCN(c3nc(-c4ccccc4)cs3)CC2)c2ccccc2n1 the results were TRPC4 inh inactive, TRPC4 potent inactive, TRPC6 activator inactive, TRPC6 inhibitor inactive and TRPC4 act inactive.
O=C(N/N=C/c1ccc(OCc2ccccc2)cc1)c1cc[n+](Cc2ccccc2)cc1 was read as TRPC4 inh inactive, TRPC4 potent inactive, TRPC6 activator inactive, TRPC6 inhibitor inactive and TRPC4 act inactive.
Screening CN(C)CCNC(=O)c1sc2cccc(F)c2c1Cl returned TRPC4 inh inactive, TRPC4 potent 11*, TRPC6 activator inactive, TRPC6 inhibitor inactive and TRPC4 act inactive.
CC(NC(=O)Nc1ccc(Cl)cc1)c1ccc2c(c1)OCO2 (stereo unspecified) was read as TRPC4 inh inactive, TRPC4 potent inactive, TRPC6 activator inactive, TRPC6 inhibitor inactive and TRPC4 act inactive.
For N#C/C(=C\c1ccc(N2CCOCC2)o1)C(=O)NC1CCCCC1 the results were TRPC4 inh inactive, TRPC4 potent inactive, TRPC6 activator inactive, TRPC6 inhibitor inactive and TRPC4 act inactive.
CCOC(=O)C1(CCOc2ccccc2)CCN(Cc2cnc(C)s2)CC1 was read as TRPC4 inh inactive, TRPC4 potent inactive, TRPC6 activator inactive, TRPC6 inhibitor inactive and TRPC4 act 115*.
Screening CCN(CC)CCOC(=O)C1(c2ccccc2)CCOCC1 returned TRPC4 inh inactive, TRPC4 potent inactive, TRPC6 activator inactive, TRPC6 inhibitor inactive and TRPC4 act 60*.
`O=C(Cn1c(NCCCO)nc2ccccc21)c1ccc(Br)cc1` gave TRPC4 inh -7*, TRPC4 potent inactive, TRPC6 activator inactive, TRPC6 inhibitor inactive and TRPC4 act inactive.
O=C(Oc1ccccc1C(=S)N1CCOCC1)c1ccccc1 was read as TRPC4 inh inactive, TRPC4 potent inactive, TRPC6 activator inactive, TRPC6 inhibitor inactive and TRPC4 act inactive.
`COc1cccc(C(CNC(=O)C(c2ccccc2)c2ccccc2)N(C)C)c1` (stereo unspecified) gave TRPC4 inh -6*, TRPC4 potent inactive, TRPC6 activator inactive, TRPC6 inhibitor inactive and TRPC4 act inactive.
Cc1cc2oc(C(=O)N(Cc3cccs3)C3CCS(=O)(=O)C3)cc(=O)c2cc1Cl (stereo unspecified) was read as TRPC4 inh inactive, TRPC4 potent 95*, TRPC6 activator inactive, TRPC6 inhibitor inactive and TRPC4 act inactive.
`CCC(C)NC(=O)COCc1cc(-c2ccc3c(c2)OCO3)on1` (stereo unspecified) gave TRPC4 inh inactive, TRPC4 potent inactive, TRPC6 activator inactive, TRPC6 inhibitor inactive and TRPC4 act inactive.
For N/C(Cc1cccc2ccccc12)=N\OC(=O)c1cccs1 the results were TRPC4 inh -6*, TRPC4 potent inactive, TRPC6 activator inactive, TRPC6 inhibitor inactive and TRPC4 act inactive.
For CCc1nnc(NC(=O)c2nc(S(=O)(=O)Cc3ccc(C)cc3)ncc2Cl)s1 the results were TRPC4 inh inactive, TRPC4 potent inactive, TRPC6 activator inactive, TRPC6 inhibitor inactive and TRPC4 act inactive.
`Cc1ccc(C)c(N(CC(=O)NC2CCCC2)C(=O)c2csnn2)c1` gave TRPC4 inh -10*, TRPC4 potent inactive, TRPC6 activator inactive, TRPC6 inhibitor inactive and TRPC4 act 70*.
CCN(Cc1ccccc1)S(=O)(=O)c1ccc(C(=O)N(CCCN(C)C)c2nc3cc4c(cc3s2)OCCO4)cc1 was read as TRPC4 inh inactive, TRPC4 potent inactive, TRPC6 activator inactive, TRPC6 inhibitor inactive and TRPC4 act inactive.
Screening CCN(CC)CCN1C(=O)C2C(C(=O)Nc3ccc(C(C)C)cc3)C3C=CC2(O3)C1C(=O)NC1CCCCC1 (stereo unspecified) returned TRPC4 inh -6*, TRPC4 potent inactive, TRPC6 activator inactive, TRPC6 inhibitor inactive and TRPC4 act 63*.
For CCCn1c(Nc2ccccc2C)nc2ccccc21 the results were TRPC4 inh -5*, TRPC4 potent inactive, TRPC6 activator inactive, TRPC6 inhibitor inactive and TRPC4 act inactive.
For Cc1nc2ccccc2n1CC(O)COc1ccccc1Cl (stereo unspecified) the results were TRPC4 inh -7*, TRPC4 potent inactive, TRPC6 activator inactive, TRPC6 inhibitor inactive and TRPC4 act inactive.
O=C(CCC(=O)NNc1nc2ccccc2c2nc(-c3ccccc3)nn12)NCCCN1CCOCC1 was read as TRPC4 inh inactive, TRPC4 potent inactive, TRPC6 activator inactive, TRPC6 inhibitor inactive and TRPC4 act inactive.
For COc1ccc(C2CC2/C(=N/O)c2ccccn2)cc1 (stereo unspecified) the results were TRPC4 inh inactive, TRPC4 potent inactive, TRPC6 activator inactive, TRPC6 inhibitor inactive and TRPC4 act inactive.
For O=S(=O)(c1cc(Cl)c(Cl)cc1Cl)N1CCN2CCCC2C1 (stereo unspecified) the results were TRPC4 inh inactive, TRPC4 potent inactive, TRPC6 activator inactive, TRPC6 inhibitor inactive and TRPC4 act 67*.
Screening COc1ccc(C2=CSC3=NCCN23)cc1Cl returned TRPC4 inh inactive, TRPC4 potent inactive, TRPC6 activator inactive, TRPC6 inhibitor inactive and TRPC4 act inactive.
`CCC(C)(C)n1nnnc1C(c1cccnc1)N1CCC(Cc2ccccc2)CC1` (stereo unspecified) gave TRPC4 inh -6*, TRPC4 potent inactive, TRPC6 activator inactive, TRPC6 inhibitor inactive and TRPC4 act inactive.
`Cc1cc(C)nc(/N=C(\N)Nc2ccc(OCCC(C)C)cc2)n1` gave TRPC4 inh inactive, TRPC4 potent inactive, TRPC6 activator inactive, TRPC6 inhibitor inactive and TRPC4 act 51*.

Screens from PubChem BioAssay.
